Assay outcomes: PubChem, several laboratories
aDG glyco act = increases alpha dystroglycan glycosylation; Pro5-aDG cells, alpha-DG glycosylation AlphaScreen (IIH6); 0% Pro5, 100% B10-LARGE cell signal; activation, % at 10 µM; 360,000 tested, 0.22% active; AID 624168;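 active = activation of at least 8% versus controls, or a plate z-score of at least 8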;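 note: Pro5 are CHO cells carrying HIG-tagged alpha-DG that lacks glycosylation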
NTR1 ag = activates human neurotensin receptor 1 | NTR1-U2OS beta-arrestin-GFP spot imaging, agonist mode | activation, % at 20 µM | 330,000 tested, 0.17% active | AID 493036;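 active = activation at or above 40% of the spot to cytoplasm intensity ratio, with at least 20 cells analyzed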;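 note: 0% = DMSO without peptide and 100% = 100 nM NTR1 peptide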
MC4R barr agon = agonists of human melanocortin 4 receptor (MC4R) beta-arrestin; P32245; U2OS MC4R beta-arrestin complementation, luminescence; percent of melanotan II response, DMSO zero; activation, % at 8.9 µM; 360,000 tested, 0.98% active; AID 540308;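 active = activation above a per-plate cutoff, the mean activation of sample wells on that plate plus 3 SD, cut at about 8% in these data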
Target sequence (P32245 whole entry, looked up): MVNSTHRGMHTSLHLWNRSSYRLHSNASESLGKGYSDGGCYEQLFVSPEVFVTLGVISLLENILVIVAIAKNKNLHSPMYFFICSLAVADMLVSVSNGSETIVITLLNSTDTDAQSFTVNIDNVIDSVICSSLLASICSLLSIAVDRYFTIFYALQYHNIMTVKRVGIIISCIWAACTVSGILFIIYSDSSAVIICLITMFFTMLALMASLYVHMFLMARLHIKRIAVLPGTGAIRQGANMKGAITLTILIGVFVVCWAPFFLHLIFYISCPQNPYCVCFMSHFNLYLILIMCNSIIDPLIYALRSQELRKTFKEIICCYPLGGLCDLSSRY
TAG inh = reduces triacylglycerol accumulation in H9c2 cells. Nile Red lipid (TAG) fluorescence; cells loaded with 200 µM oleic acid. inhibition, % at 12.5 µM. 230,000 tested, 0.66% active. AID 651582;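 active = pattern-corrected inhibition of lipid staining of at least 50% with the nuclear-stain viability signal not falling by more than 50%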;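 note: 0% = DMSO wells and 100% = triacsin C control wells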
MC4R antagonist = antagonists of human melanocortin 4 receptor (MC4R). P32245. MC4R-expressing cells, MTII-stimulated cAMP, LANCE TR-FRET. inhibition, % at 6.5 µM. 360,000 tested, 0.48% active. AID 540295;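 active = inhibition above its plate's cutoff, the mean of tested wells on that plate plus 3 SD, cut at about 29% in these data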;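 note: 0% = Melanotan II alone and 100% = Melanotan II plus saturating MCL0020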
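System: U2OS-MC4R stable cell line; Technique: Eu-cAMP/anti-cAMP TR-FRET, emission 671 nm; Repeats: single well per compound; Also added: Melanotan II; Dosing: one concentration, 6.5 µM nominal; Schedule: 30-min compound, 1-h challenge, 1-h detection, room temperature.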
TbMetRS inhib = blocks T. brucei methionyl-tRNA synthetase activity; purified T. brucei MetRS, ATP depletion, Kinase-Glo luminescence; inhibition, % at 11.9 µM; 360,000 tested, 0.4% active;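 active = inhibition above a per-plate cutoff of the control wells' mean inhibition plus 3 SD, cut at about 5.5% in these data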;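 note: 0% = DMSO wells median and 100% = median of wells with control inhibitor compound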
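assay system = parasite MetRS enzyme | timing = 15 min preincubation, 2 h reaction, all 25 °C | evaluation = percent inhibition relative to median high and low control wells | medium = HEPES buffer containing pyrophosphatase, BSA, spermine, DTT | compound = single dose, 11.9 µM final nominal, 0.9% final DMSO | detection = Kinase-Glo luminescence, ATP depletion format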
U2OS cAMP counter = nonselective cAMP signaling inhibitor, MC4R antagonist counter-screen; 1,600 tested, 26% active; parental U2OS, forskolin cAMP, LANCE TR-FRET; shares compounds with MC4R antagonist; inhibition, % at 6.5 µM;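 active = mean inhibition over triplicates above the low-control well mean plus 3 SD, set per campaign, cut at about 13% in these data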;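 note: signal is single emission at 671 nm which falls as cellular cAMP rises; 0% = forskolin-stimulated wells and 100% = buffer without forskolin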
MC4R antag conf = human MC4R cAMP antagonism confirmation; 1,600 tested, 27% active; inhibition, % at 6.5 µM; AID 602195; shares compounds with MC4R antagonist; MC4R-expressing cells, MTII-stimulated cAMP, TR-FRET; in the data active = inhibition above about 29%;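 note: 0% = agonist stimulated wells alone and 100% = agonist stimulated wells plus saturating reference antagonist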
* marks the source's active call; other numbers are inactive results; / = no result shown. Hits are enriched below; roughly 2.4% of the tested compounds scored in any of these assays.

SMILES	aDG glyco act	NTR1 ag	MC4R barr agon	TAG inh	MC4R antagonist	TbMetRS inhib	U2OS cAMP counter	MC4R antag conf
Clc1cc(-c2ccccc2)nc(-c2ccccc2)n1	0	12	-1	14	30*	0	17*	29*
c1ccc(OCc2nnc3n2CCCCC3)cc1	0	-1	-1	-5	5	-1	/	/
COc1ccccc1NC(=O)Nc1nnc([C@H]2C[C@H](O)[C@@H](CO)O2)s1	0	/	-2	-4	-2	0	/	/
Cc1cccc(NC(=O)COC(=O)c2ccc3c(=O)n4c(nc3c2)CCC4)c1	0	2	-1	/	17	1	/	/
O=C(CN1CCOCC1)c1c[nH]c2ccccc12	0	0	-2	-18	3	1	/	/
COc1cccc(NC(=O)C2CC2(c2cccc(OC)c2)c2cccc(OC)c2)c1 (centres undefined)	0	0	-1	/	11	0	/	/
COC(=O)COc1ccc(S(=O)(=O)Nc2ccccc2C(=O)OC)cc1	0	7	-1	/	35*	0	21*	35*
CCNC(=O)Nc1cc(S(=O)(=O)N2CCOCC2)ccc1N1CCCCC1	0	/	-1	9	-1	0	/	/
CC1(c2nnnn2Cc2ccccc2)CCC(=O)N1Cc1cccnc1 (centres undefined)	0	/	/	/	/	-1	/	/
O=C(O)CCn1c(-c2ccccn2)nc2ccccc21	0	2	1	-3	29*	0	-1	1
COc1ccc(C(C(=O)NC(C)(C)C)N(C(=O)CCC(=O)Nc2cc(C)on2)c2ccccc2F)cc1 (centres undefined)	0	2	2	/	30*	0	-1	-8
Cc1nc(SCC(=O)N2CCCCCC2)c2c(=O)n(C)c(=O)n(CC(C)C)c2n1	0	/	1	-4	33*	0	3	13
Cc1cc(C)cc(Cn2cc(CN3CC(N4CCN(Cc5ccccc5F)CC4)CS3(=O)=O)nn2)c1 (centres undefined)	0	/	/	/	/	0	/	/
Cc1nc(SCCC(=O)O)c2ccccc2n1	0	-1	1	/	54*	-1	19*	34*
O=C(COC(=O)CNC(=O)c1ccc(Cl)cc1Cl)NCc1ccco1	0	0	-2	5	31*	0	11	43*
CCN(CC)c1ncnc2c1ncn2[C@H]1CN(Cc2cc(OC)c(OC)c(OC)c2)C[C@@H](CO)O1	0	/	1	-2	-11	0	/	/
COc1ccc(NC(=O)C2Cc3c(-c4ccccc4)ccnc3O2)cc1OC (centres undefined)	1	/	-2	-20	9	0	/	/
O=C1NC[C@@H](CCCCN2CCN(CCc3ccccc3)C(=O)C2=O)N(Cc2ccccc2)C1=O	0	/	/	/	/	0	/	/
CCN(C[C@H]1N[C@@](CC)(C(=O)OC)[C@H]2C(=O)N(Cc3ccccc3)C(=O)[C@@H]12)C(=O)c1ccc(C(C)(C)C)cc1	0	4	-2	7	41*	-1	-2	21
O=C(CNC(=O)C(c1ccccc1)c1ccccc1)OCc1ccccc1	0	0	0	-1	30*	0	13	19
O=C(c1c[nH]c2ccccc12)N1CCN(c2ccccc2)CC1	0	1	-2	-4	6	0	/	/
O=C(Nc1ccc(F)cc1)c1cc(-c2ccccn2)nc2c(Cl)cccc12	0	8	1	8	30*	0	35*	42*
COc1cccc(CNC(=O)COC(=O)CCS(=O)(=O)c2ccc(C)cc2)c1	0	-1	-2	4	30*	0	0	10
CC(=O)C1=CCC(c2ccc(Cl)cc2)N(S(=O)(=O)c2ccc(C)cc2)C1 (centres undefined)	0	/	/	/	/	-1	/	/
COc1ccc(N2CCN(C(=O)NCc3ccc(OC)c(Cl)c3)CC2)cc1	0	2	2	30	31*	0	-1	8
SMILES	aDG glyco act	NTR1 ag	MC4R barr agon	TAG inh	MC4R antagonist	TbMetRS inhib	U2OS cAMP counter	MC4R antag conf
OCCC1CN(Cc2ccccn2)CCN1C1CCCC1 (centres undefined)	1	0	0	12	37*	-1	21*	9
O=C(CN1CCCC1)N/N=C/c1ccc(-c2cccc(Cl)c2)o1	0	0	-1	13	-8	-1	/	/
O=C(Nc1cccc([N+](=O)[O-])c1)Nc1cccc([N+](=O)[O-])c1	-1	4	1	/	34*	2	11	14
CN(Cc1cn(Cc2cccc(C(F)(F)F)c2)nn1)C1CN(Cc2cn(Cc3cccc(C(F)(F)F)c3)nn2)S(=O)(=O)C1 (centres undefined)	0	/	/	/	/	-1	/	/
Cc1ccc(OCc2nc3ccccc3n2C(C)C(=O)Nc2c(C)cccc2C)cc1 (centres undefined)	0	/	/	/	/	0	/	/
COC(=O)c1c(N)[nH]c(C(=O)c2ccccc2)c1-c1ccc(Br)cc1	0	/	/	/	/	0	/	/
COc1cc(C2C(C#N)=C(N)Oc3c2ccc2ccccc32)ccc1OCC(=O)Nc1ccccc1C (centres undefined)	2	1	-1	/	24	0	/	/
COC(=O)CSc1nnc(-c2ccc(S(=O)(=O)NCc3ccccc3Cl)cc2)o1	0	7	1	/	36*	0	10	40*
COc1ccccc1-n1cc([C@@H]2C[C@H]3CN(c4ccccc4)C(=O)[C@]34CCCN24)cn1	1	0	-2	/	35*	0	0	-8
O=C(O)c1ccccc1C(=O)NC1CCCCNC1=O (centres undefined)	0	2	2	5	16	-1	/	/
O=c1cccc(-c2ccc3ccccc3c2)o1	0	/	/	/	/	0	/	/
COc1ccc(C(=O)c2[nH]c(N)c(C(=O)NCCc3c[nH]c4ccccc34)c2-c2c(F)cccc2Cl)cc1	0	/	/	/	/	-1	/	/
COC(=O)CSc1nc2ccccn2c(=O)c1C=O	0	3	0	12	31*	1	0	-10
O=C(CNC(=O)c1ccc(Cl)cc1Cl)OCn1nnc2ccccc2c1=O	0	0	-2	0	32*	0	17*	21
Cc1nnc2n(-c3ccccc3)c(=O)c3c4c(sc3n12)CCCC4	0	-1	-1	/	29*	0	0	16
